Hits are enriched below; roughly 7.6% of the tested compounds scored in any of these assays.
HEK293 NFkB inh: inhibitors of PMA/ionomycin-induced NF-kB reporter, primary screen, antigen receptor NF-kB inhibitor project, cell-based, HEK-293 luciferase reporter, luminescence. hit rate 0.21% among 62,000. HEK-293 NF-kB luciferase reporter. AID 465, 2006. inhibition, % at 3 µM;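 active = inhibition above the mean of all tested compounds plus 3 SD, cut at about 40% in these data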
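Signal: luciferase luminescence; Material: HEK-293 cells with stable firefly luciferase reporter driven by four HIV NF-kB elements; Probe or stimulus: PMA with ionomycin; Replication: tested once; Times: 1 h compound pretreatment, then 16 h stimulation at 37 °C, 5% CO2; Benchmarks: DMSO and 10 µM reference inhibitor; Evaluation: per-plate % inhibition versus controls.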
DAT uptake mod: changed hDAT dopamine uptake under cocaine IC80, either direction, primary screen, cocaine antagonist project, cell-based, LLC-PK1 hDAT, [14C]-dopamine uptake, MLSMR | Sodium-dependent dopamine transporter (Homo sapiens), Q01959 | LLC-PK1 hDAT cells, [14C]-dopamine uptake with cocaine IC80; actives deviate in either direction | B-score at 10 µM | hit rate 1.3% among 110,000 | AID 449768, 2010;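 active = Z score or B-score, a plate-position-corrected score, falls beyond the plate's 99.7% confidence bounds, in either direction; inactive = both scores lie inside the 99.7% bounds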
Target sequence (Q01959 whole entry, looked up): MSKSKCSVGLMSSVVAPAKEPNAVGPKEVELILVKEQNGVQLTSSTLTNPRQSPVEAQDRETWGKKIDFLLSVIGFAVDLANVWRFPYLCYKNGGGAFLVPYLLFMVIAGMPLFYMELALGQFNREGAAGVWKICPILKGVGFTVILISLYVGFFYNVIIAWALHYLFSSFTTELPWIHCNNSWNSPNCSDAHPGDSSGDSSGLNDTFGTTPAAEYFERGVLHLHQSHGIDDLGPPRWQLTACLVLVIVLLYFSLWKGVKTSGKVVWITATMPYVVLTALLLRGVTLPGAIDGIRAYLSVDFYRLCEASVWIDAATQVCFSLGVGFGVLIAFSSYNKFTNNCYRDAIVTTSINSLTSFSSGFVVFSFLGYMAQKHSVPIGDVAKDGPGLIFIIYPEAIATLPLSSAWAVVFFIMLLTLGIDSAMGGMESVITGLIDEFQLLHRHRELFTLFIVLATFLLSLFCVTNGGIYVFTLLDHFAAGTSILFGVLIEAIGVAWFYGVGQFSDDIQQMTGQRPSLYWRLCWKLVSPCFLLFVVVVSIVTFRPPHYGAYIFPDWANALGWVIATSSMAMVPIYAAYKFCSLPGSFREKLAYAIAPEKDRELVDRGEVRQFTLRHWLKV
M1 agonist: M1 muscarinic receptor agonists, primary screen, CHO-M1 cells, Fluo-4 calcium, agonist mode | Muscarinic acetylcholine receptor M1 | Fluo-4 calcium fluorescence; stronger effect = higher value | B-score at 10 µM | hit rate 3% among 64,000;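 active = fluorescence rise, raw or as B-score row- and column-corrected plate score, outside the 99.7% band of its plate's samples, either direction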
Jurkat tox 60K: cytotoxicity toward Jurkat T cells, primary screen, cytotoxicity control, cell-based, Jurkat E6.1, 60K MLSMR library. AID 463, 2006. inhibition, % at 4 µM. Jurkat E6.1 viability, ATP luminescence, 48 h. hit rate 1.2% among 56,000;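 active = inhibition above the mean inhibition of all tested compounds plus 3 SD, cut at about 28% in these data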
M1 antag: antagonists of rat M1 muscarinic receptor. hit rate 3.4% among 64,000. CHO-M1 cells, Fluo-4 calcium, ACh EC80 antagonist mode; stronger effect = lower value. Muscarinic acetylcholine receptor M1 (Rattus norvegicus), P08482. AID 628, 2007. B-score at 10 µM;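 active = calcium fluorescence response, raw or row-and-column corrected B-score, differing from the plate sample mean either way at a set confidence level, mostly lower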
D1 allo mod: D1 CRE-luciferase signal change, two-sided – cell-based, HEK293 D1, dopamine EC30, D1 allosteric modulator project, primary screen; hit rate 5.9% among 58,000; D(1A) dopamine receptor (Homo sapiens), P21728; dopamine EC30 potentiation; actives deviate in either direction; AID 641, 2007; B-score at 10 µM;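 active = luminescence count or its row- and column-corrected plate score outside the 99.7% band of the plate's sample wells, on either side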
M1 antag confirm: rat M1 muscarinic receptor antagonists, confirmation, CHO cells, Fluo-4 calcium, duplicate | shares compounds with M1 antag | calcium response (max-min fluorescence) at 10 µM | AID 677, 2007 | hit rate 43% among 1,700 | ACh EC80 antagonism; stronger effect = lower value;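 active = calcium response below the same-plate mean of wells given acetylcholine alone at its 80%-effect dose, minus 3 SD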
mGluR4 antag: human mGluR4 response to M1 antagonist hits, M1 allosteric modulator project, cell-based, antagonist mode, secondary assay 1 | shares compounds with M1 antag | CHO-mGluR4 calcium flux, Fluo-4 fluorescence, glutamate EC80; stronger effect = lower value | fluorescence response (max-min) at 10 µM | hit rate 0.9% among 1,700 | AID 678, 2007;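 active = fluorescence response below the plate's average for near-maximal glutamate wells, less 3 SD of those wells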;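 note: raw unnormalized fluorescence span taken in the window right after glutamate addition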
Of the large screens only hits and unclear results are named; the others gave an inactive call (follow-up assays come after a bar, where shown).

CC(=O)Nc1ccc(C(=O)n2cnc3cc(C)c(C)cc32)cc1	none (no result: HEK293 NFkB inh, M1 agonist, Jurkat tox 60K, M1 antag, D1 allo mod)
COc1ccccc1C(=O)Nn1c(C2CCC2)nc2ccccc2c1=O	M1 antag -3.3 | M1 antag confirm inactive | mGluR4 antag inactive
CCN(CC)c1nc2ccccc2[nH]1	none (no result: HEK293 NFkB inh, M1 agonist, Jurkat tox 60K, M1 antag, D1 allo mod)
COc1ccc(OCCNc2cc(Cl)ccc2[N+](=O)[O-])cc1	none (no result: HEK293 NFkB inh, M1 agonist, Jurkat tox 60K, M1 antag, D1 allo mod)
COc1cc(S(=O)(=O)N2CCCCCC2)ccc1-n1cnnn1	none (no result: HEK293 NFkB inh, M1 agonist, Jurkat tox 60K, M1 antag, D1 allo mod)
CCOC(=O)c1sc2ncnc(NCC(c3cccs3)N(C)C)c2c1C (stereo not drawn)	M1 antag -3.4 | M1 antag confirm 496 | mGluR4 antag inactive
CC(=O)c1ccccc1NS(=O)(=O)c1c(C)nn(-c2ccccc2)c1C	M1 antag -3.4 | M1 antag confirm inactive | mGluR4 antag inactive
OC(C#CCN1CCCCC1)c1ccccc1 (stereo not drawn)	M1 antag -2.6 | M1 antag confirm inactive | mGluR4 antag inactive
OC(COCc1ccc(Cl)cc1)CN1CCN(CC(O)COCc2ccc(Cl)cc2)CC1 (stereo not drawn)	M1 antag -1.9 | M1 antag confirm 444 | mGluR4 antag inactive
Oc1cccc(Nc2nc(NCC3CCCO3)c3ccccc3n2)c1 (stereo not drawn)	M1 antag -3.9, D1 allo mod -5 | M1 antag confirm 357 | mGluR4 antag inactive
CCOC(=O)c1cc(C)n(CCCN2CCOCC2)c1C	M1 antag -1 | M1 antag confirm 403 | mGluR4 antag inactive
CCCn1c(N)c(Sc2ccccc2)c(=O)n(CCC)c1=O	none (no result: HEK293 NFkB inh, M1 agonist, Jurkat tox 60K, M1 antag, D1 allo mod)
Cc1ccc2c(c1)N(CCC(=O)NC1CC1)C(=O)C(C)O2 (stereo not drawn)	M1 antag -4 | M1 antag confirm inactive | mGluR4 antag inactive
CCN(CC)CC1CCCCN1CC(=O)N1c2ccccc2C(=O)Nc2cccnc21 (stereo not drawn)	none (no result: HEK293 NFkB inh, M1 agonist, Jurkat tox 60K, M1 antag, D1 allo mod)
O=C(CN1CCSCC1)N1CCc2[nH]c3ccc(Br)cc3c2C1	M1 antag -11 | M1 antag confirm 124 | mGluR4 antag inactive
COCCCn1c(=N)c(C(=O)NCc2ccc3c(c2)OCO3)cc2c(=O)n3cccc(C)c3nc21	M1 antag -7.1 (no result: DAT uptake mod) | M1 antag confirm 90 | mGluR4 antag inactive
Cc1cc(Br)c(S(=O)(=O)n2nnc3ccccc32)cc1C	M1 antag -12 (no result: D1 allo mod) | M1 antag confirm inactive | mGluR4 antag inactive
COC(=O)CSc1nc2cc(Cl)ccc2c(=O)n1C1CCCC1	none
CCCCCC(=O)Nc1ccc(N2CCN(CC)CC2)c(Cl)c1	M1 antag -11, D1 allo mod -4.6 | M1 antag confirm 46 | mGluR4 antag inactive
O=C(NCCCNC(=O)c1ccccn1)c1ccccn1	none
c1ccc(CN2CCN(C(c3ccccc3)c3nnnn3Cc3ccccc3)CC2)cc1 (stereo not drawn)	none (no result: HEK293 NFkB inh, M1 agonist, Jurkat tox 60K, M1 antag, D1 allo mod)
CCOC(=O)N1CCN(C(c2ccc(C)cc2)c2sc3nc(C)nn3c2O)CC1 (stereo not drawn)	none
COc1nnc(-c2ccc(N3CCOCC3)c(NC(=O)c3ccccc3)c2)c2ccccc12	none (no result: HEK293 NFkB inh, M1 agonist, Jurkat tox 60K, M1 antag, D1 allo mod)
CC(C)n1c2ccccc2c2nnc(SCC(=O)OCN3C(=O)c4ccccc4C3=O)nc21	none
CN(C)CCNC(=O)c1cc2c(=O)n(C)c3ccccc3c2n1C	none
Cn1c(C(=O)NCCCN2CCCCCC2)cc2c(=O)n(C)c3ccccc3c21	M1 antag -3.2 | M1 antag confirm 511 | mGluR4 antag inactive
O=C1c2ccccc2C(=O)C1c1ccnc2ccccc12	none (no result: HEK293 NFkB inh, M1 agonist, Jurkat tox 60K, M1 antag, D1 allo mod)
COc1ccc(C(C(=O)OC(C)CN(C)C)c2ccccc2)cc1 (stereo not drawn)	M1 antag -3 | M1 antag confirm 333 | mGluR4 antag inactive
CCOC(=O)c1cccc(NC(=O)C(NS(=O)(=O)c2ccc3c(c2)CCN3C(C)=O)C(C)C)c1 (stereo not drawn)	none
CCOC(=O)N1CCN(C(=O)C2CCC(CNS(=O)(=O)c3ccc(Cl)cc3)CC2)CC1 (stereo not drawn)	M1 antag -2.9 | M1 antag confirm inactive | mGluR4 antag inactive
COc1cc(C(CCN2CCCC2)c2c(OC)cc(OC)c3c(C)cc(=O)oc23)cc(OC)c1OC (stereo not drawn)	none (no result: HEK293 NFkB inh, M1 agonist, Jurkat tox 60K, M1 antag, D1 allo mod)
Cc1ccc(Cn2c(CN3CC(C)OC(C)C3)nc3c2c(=O)[nH]c(=O)n3C)cc1 (stereo not drawn)	M1 antag -5.2 | M1 antag confirm inactive | mGluR4 antag inactive
CN(C)CCOC(=O)C1(c2ccccc2)CCOCC1	M1 antag -3.2 | M1 antag confirm 362 | mGluR4 antag inactive
CCOC(=O)c1oc2cc(O)cc(O)c2c(=O)c1OCc1ccccc1	none (no result: HEK293 NFkB inh, M1 agonist, Jurkat tox 60K, M1 antag, D1 allo mod)
Cc1cc2c(cc1C)CSC(c1ccccc1OC(=O)C(C)C)SC2	none (no result: HEK293 NFkB inh, M1 agonist, Jurkat tox 60K, M1 antag, D1 allo mod)
CCC(=O)Nc1ccc(NC(=O)c2ccc3c(c2)OCO3)cc1	none (no result: HEK293 NFkB inh, M1 agonist, Jurkat tox 60K, M1 antag, D1 allo mod)
COC(=O)c1[nH]c2ccc(C)cc2c1NC(=O)CCN1CCN(C2CCCCC2)CC1	M1 antag -12 | M1 antag confirm 99 | mGluR4 antag inactive
CCN1CCN(c2cc(C)c3cc(NC(=O)c4cncc(Br)c4)ccc3n2)CC1	M1 antag -5 (no result: DAT uptake mod, Jurkat tox 60K) | M1 antag confirm 250 | mGluR4 antag inactive
CCn1cnc2c1c(=O)n(CC(=O)Nc1cc(C)on1)c(=O)n2Cc1ccccc1	none
O=C1Nc2ccc(S(=O)(=O)NCCC3=CCCCC3)c3cccc1c23	none
C=CCn1c(N)c(C(=O)Nc2cccc(C)c2)c2nc3ccccc3nc21	none (no result: HEK293 NFkB inh, M1 agonist, Jurkat tox 60K, M1 antag, D1 allo mod)
COc1ccccc1CNc1nc2nc3c(c(=O)n2[nH]1)CCC3	none
CCCOc1ccc(-c2nnc(-c3ccncc3)o2)cc1	M1 antag -2 | M1 antag confirm inactive | mGluR4 antag inactive
C=CCn1c(SCCN2CCCCC2)nc2c1c(=O)[nH]c(=O)n2C	M1 antag -2.7 | M1 antag confirm inactive | mGluR4 antag inactive
COc1ccc(-c2nc(CS(=O)CC(=O)NCc3cccnc3)c(C)o2)cc1 (stereo not drawn)	none
COc1ccc(C)c(S(=O)(=O)Nc2ccc(OCC(=O)O)cc2)c1	none (no result: D1 allo mod)
COc1cccc(C2=CC(c3ccccc3)n3nnnc3N2)c1 (stereo not drawn)	none (no result: HEK293 NFkB inh, DAT uptake mod, Jurkat tox 60K, D1 allo mod)

Screening results from PubChem BioAssay.
